The results in this text go back to ChEMBL document CHEMBL1124792, “Synthesis and structure-activity relationships of 5-substituted 6,8-difluoroquinolones, including sparfloxacin, a new quinolone antibacterial agent with improved potency” (1990).

≈ marks a conversion by molar mass, not a printed value.

What all share (assay type): functional
In experiment [1] the test system is Escherichia coli. As to the kind of experiment: In vitro antibacterial activity against Escherichia coli P-5101. A digest of the protocol: (§1)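 Two-fold agar dilution MIC on Mueller-Hinton agar (pH 7.4), following the Japan Society of Chemotherapy MIC Committee method. Inoculum was about 10⁶ CFU, and growth was read after 20 h at 37 °C. MIC is reported in µg/mL.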

Experiment [2] has as its system Pseudomonas aeruginosa. Description: In vitro antibacterial activity against Pseudomonas aeruginosa IFO 3445. A digest of the protocol: as §1
The subject of a further experiment is Klebsiella pneumoniae. Description: In vitro antibacterial activity against Klebsiella pneumoniae 13. Summed up:
as §1

For experiment [3], the species on record is Mus musculus. As to the kind of experiment: Oral efficacy against Pseudomonas aeruginosa 12 on Systemic Infections in Mice. A digest of the protocol: (§2)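 Groups of at least 10 male Std-ddY mice (20 ± 2 g) were infected ip, with S. pyogenes A65 at 3×10^7 cells or P. aeruginosa 12 at 4×10^3 cells. Compounds were suspended in 0.2% sodium carboxymethylcellulose and given orally at 0 and 6 h postinfection. The result is reported as ED50 in mg/kg.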

The subject of another experiment is Enterococcus faecalis. As to the kind of experiment: In vitro antibacterial activity against Streptococcus faecalis 2473. Summed up:
as §1

Experiment [4] is filed under the species Mus musculus. Description: Oral efficacy against Streptococcus pyogenes A65 on Systemic Infections in Mice. A digest of the protocol: as §2
In the next experiment the test system is Moraxella bovis. As to the kind of experiment: In vitro antibacterial activity against glucose nonfermenter Moraxella bovis P-7101. A digest of the protocol:
as §1

Experiment [5] has as its system Pseudomonas aeruginosa. As to the kind of experiment: In vitro antibacterial activity against Pseudomonas aeruginosa 12. Summed up:
as §1

The subject of the next experiment is Enterobacter cloacae. Description: In vitro antibacterial activity against Enterobacter cloacae 963.
Experiment [6] concerns Serratia marcescens. As to the kind of experiment: In vitro antibacterial activity against Serratia marcescens S-9. A digest of the protocol: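 MIC (µg/mL) by 2-fold agar dilution on Mueller-Hinton agar (pH 7.4), following the Japan Society of Chemotherapy MIC Committee method. Inoculum of about 10⁶ CFU. Growth was read after 20 h at 37 °C.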
Experiment [7] concerns Staphylococcus epidermidis. Description: In vitro antibacterial activity against Streptococcus epidermis 8. A digest of the protocol:
as §1

A further experiment has as its system Streptococcus pyogenes. As to the kind of experiment: In vitro antibacterial activity against Streptococcus pyogenes A65. Summed up:
as §1

The test system of experiment [8] is Staphylococcus aureus. Description: In vitro antibacterial activity against Staphylococcus aureus 50774. Summed up: as §1
Experiment [9] relates to Escherichia coli. As to the kind of experiment: In vitro antibacterial activity against Escherichia coli NIHJ JC-2. A digest of the protocol: as §1
Experiment [10] has as its system Serratia marcescens. Description: In vitro antibacterial activity against Serratia marcescence S-9. Summed up:
as §1

The test system of experiment [11] is Staphylococcus aureus. As to the kind of experiment: In vitro antibacterial activity against Staphylococcus aureus 209P JC-1. Summed up:
as §1

In general, MIC refers to the least concentration at which growth counts as inhibited. A high value points to a need for much substance. Usually ED50 stands for the dose that gives a 50% effect, or the effect in half of the subjects. Low values mean an effect at a small dose, high ones a need for a large dose. `O=C(O)c1cn(C2CC2)c2c(F)c(N3CCNCC3)c(F)cc2c1=O`: the MIC in the experiment on Escherichia coli [1] stood at 0.0031 µg/mL (≈ 0.00887 µM); against Pseudomonas aeruginosa [2] it was 0.2 µg/mL (≈ 0.573 µM); in the experiment with Klebsiella pneumoniae, 0.0125 µg/mL (≈ 0.0358 µM); in the experiment with Enterococcus faecalis, 0.78 µg/mL (≈ 2.23 µM); in the experiment with Moraxella bovis it was 0.39 µg/mL (≈ 1.12 µM); with Pseudomonas aeruginosa [5] it was 0.05 µg/mL (≈ 0.143 µM). For the same compound, the MIC with Enterobacter cloacae was 0.025 µg/mL (≈ 0.0716 µM); against Serratia marcescens [6] it was 0.025 µg/mL (≈ 0.0716 µM); in experiment [7], 0.025 µg/mL (≈ 0.0716 µM); in the experiment on Streptococcus pyogenes, 0.2 µg/mL (≈ 0.573 µM); against Staphylococcus aureus [8], 0.05 µg/mL (≈ 0.143 µM). Besides, the values for the ED50 in the experiment filed under Mus musculus [3] and in the experiment filed under Mus musculus [4] were 1.22 mg/kg and 20.5 mg/kg, respectively.
Regarding `CC1CN(c2c(F)c(N)c3c(=O)c(C(=O)O)cn(C4CC4)c3c2F)CCN1` (stereo not drawn), the MIC came to 0.0063 µg/mL (≈ 0.0166 µM) with Escherichia coli [1]; 0.2 µg/mL (≈ 0.529 µM) against Pseudomonas aeruginosa [2]; 0.0125 µg/mL (≈ 0.033 µM) in the experiment on Klebsiella pneumoniae; 0.006 µg/mL (≈ 0.0159 µM) in the experiment on Escherichia coli [9]; 0.39 µg/mL (≈ 1.03 µM) with Enterococcus faecalis; 0.39 µg/mL (≈ 1.03 µM) in the experiment on Moraxella bovis. For the same compound, the MIC in the experiment on Pseudomonas aeruginosa [5] stood at 0.2 µg/mL (≈ 0.529 µM); against Enterobacter cloacae, 0.025 µg/mL (≈ 0.0661 µM); in experiment [7], 0.025 µg/mL (≈ 0.0661 µM); in the experiment with Streptococcus pyogenes, 0.39 µg/mL (≈ 1.03 µM); against Staphylococcus aureus [8], 0.025 µg/mL (≈ 0.0661 µM); with Serratia marcescens [10], 0.05 µg/mL (≈ 0.132 µM). In the experiment with Staphylococcus aureus [11], this compound registered an MIC of 0.025 µg/mL (≈ 0.0661 µM). In addition, the ED50 came to 1.11 mg/kg in the experiment listed under Mus musculus [3] and 6.54 mg/kg in the experiment listed under Mus musculus [4].
In the case of `Nc1c(F)c(N2CCNCC2)c(F)c2c1c(=O)c(C(=O)O)cn2C1CC1`, the MIC against Escherichia coli [1] was 0.0063 µg/mL (≈ 0.0173 µM); with Pseudomonas aeruginosa [2], 0.39 µg/mL (≈ 1.07 µM); with Klebsiella pneumoniae, 0.025 µg/mL (≈ 0.0686 µM); in the experiment with Escherichia coli [9] it was 0.0063 µg/mL (≈ 0.0173 µM); in the experiment on Enterococcus faecalis it was 0.39 µg/mL (≈ 1.07 µM); against Moraxella bovis, 0.39 µg/mL (≈ 1.07 µM). The MIC worked out at 0.1 µg/mL (≈ 0.274 µM) with Pseudomonas aeruginosa [5]; 0.0125 µg/mL (≈ 0.0343 µM) in the experiment on Enterobacter cloacae; 0.05 µg/mL (≈ 0.137 µM) in the experiment with Serratia marcescens [6]; 0.05 µg/mL (≈ 0.137 µM) in [7]; 0.2 µg/mL (≈ 0.549 µM) with Streptococcus pyogenes; 0.05 µg/mL (≈ 0.137 µM) against Staphylococcus aureus [8]. The compound further displayed a minimal inhibitory concentration (MIC) against Staphylococcus aureus [11] of 0.05 µg/mL (≈ 0.137 µM). Further, the ED50 is 1.56 mg/kg in the experiment listed under Mus musculus [3] and 170 mg/kg in the experiment filed under Mus musculus [4].
As for `CC1CN(c2c(F)c(O)c3c(=O)c(C(=O)O)cn(C4CC4)c3c2F)CCN1` (stereo not drawn), the MIC against Escherichia coli [1] turned out to be 0.025 µg/mL (≈ 0.0659 µM); in the experiment on Pseudomonas aeruginosa [2], 0.78 µg/mL (≈ 2.06 µM); against Klebsiella pneumoniae it was 0.1 µg/mL (≈ 0.264 µM); in the experiment with Escherichia coli [9], 0.025 µg/mL (≈ 0.0659 µM); against Enterococcus faecalis, 1.56 µg/mL (≈ 4.11 µM); against Moraxella bovis it was 1.56 µg/mL (≈ 4.11 µM). The MIC in the experiment with Pseudomonas aeruginosa [5] turned out to be 0.78 µg/mL (≈ 2.06 µM); in the experiment with Enterobacter cloacae it was 0.05 µg/mL (≈ 0.132 µM); in experiment [7], 0.1 µg/mL (≈ 0.264 µM); in the experiment with Streptococcus pyogenes, 0.78 µg/mL (≈ 2.06 µM); with Staphylococcus aureus [8], 0.2 µg/mL (≈ 0.527 µM); against Serratia marcescens [10], 0.1 µg/mL (≈ 0.264 µM). The minimal inhibitory concentration (MIC) in the experiment with Staphylococcus aureus [11] turned out to be 0.2 µg/mL (≈ 0.527 µM). Further, the values for the ED50 in the experiment filed under Mus musculus [3] and in the experiment listed under Mus musculus [4] were 5.97 mg/kg and 12.5 mg/kg, respectively.
On to `Nc1c(F)c(N2CCNC(CF)C2)c(F)c2c1c(=O)c(C(=O)O)cn2C1CC1` (stereo not drawn), for which the MIC against Escherichia coli [1] stood at 0.0063 µg/mL (≈ 0.0159 µM); in the experiment on Pseudomonas aeruginosa [2] it was 0.39 µg/mL (≈ 0.984 µM); in the experiment on Klebsiella pneumoniae, 0.025 µg/mL (≈ 0.0631 µM); with Escherichia coli [9], 0.0063 µg/mL (≈ 0.0159 µM); in the experiment on Enterococcus faecalis, 0.39 µg/mL (≈ 0.984 µM); against Moraxella bovis, 0.39 µg/mL (≈ 0.984 µM). The minimum inhibitory concentration (MIC) against Pseudomonas aeruginosa [5] was 0.2 µg/mL (≈ 0.505 µM); with Enterobacter cloacae, 0.025 µg/mL (≈ 0.0631 µM); in experiment [7], 0.0125 µg/mL (≈ 0.0315 µM); in the experiment on Streptococcus pyogenes, 0.2 µg/mL (≈ 0.505 µM); in the experiment on Staphylococcus aureus [8] it was 0.0125 µg/mL (≈ 0.0315 µM); in the experiment with Serratia marcescens [10], 0.1 µg/mL (≈ 0.252 µM). In the experiment with Staphylococcus aureus [11], this compound registered an MIC of 0.025 µg/mL (≈ 0.0631 µM). In addition, the ED50 in the experiment listed under Mus musculus [3] was 7.02 mg/kg; in the experiment listed under Mus musculus [4], 17.4 mg/kg.
Turning to `C[C@H]1CN(c2c(F)c(N)c3c(=O)c(C(=O)O)cn(C4CC4)c3c2F)CCN1`, the MIC in the experiment with Escherichia coli [1] came out at 0.0063 µg/mL (≈ 0.0166 µM); with Pseudomonas aeruginosa [2], 0.2 µg/mL (≈ 0.529 µM); in the experiment with Klebsiella pneumoniae, 0.0125 µg/mL (≈ 0.033 µM); in the experiment on Escherichia coli [9], 0.0063 µg/mL (≈ 0.0166 µM); in the experiment on Enterococcus faecalis, 0.39 µg/mL (≈ 1.03 µM); in the experiment with Moraxella bovis it was 0.2 µg/mL (≈ 0.529 µM). Besides, the MIC with Pseudomonas aeruginosa [5] was determined as 0.1 µg/mL (≈ 0.264 µM); in the experiment with Enterobacter cloacae it was 0.0125 µg/mL (≈ 0.033 µM); against Serratia marcescens [6], 0.05 µg/mL (≈ 0.132 µM); in experiment [7], 0.025 µg/mL (≈ 0.0661 µM); against Streptococcus pyogenes, 0.2 µg/mL (≈ 0.529 µM); with Staphylococcus aureus [8] it was 0.025 µg/mL (≈ 0.0661 µM). For the same compound, the MIC against Staphylococcus aureus [11] was found to be 0.025 µg/mL (≈ 0.0661 µM). The figures for the ED50 in the experiment listed under Mus musculus [3] and in the experiment listed under Mus musculus [4] were 0.84 mg/kg and 5.06 mg/kg, respectively.
As to `O=C(O)c1cn(C2CC2)c2c(F)c(N3CCNCC3)c(F)c(F)c2c1=O`, the MIC in the experiment on Escherichia coli [1] was determined as 0.0125 µg/mL (≈ 0.034 µM); in the experiment with Pseudomonas aeruginosa [2] it was 0.78 µg/mL (≈ 2.12 µM); in the experiment on Klebsiella pneumoniae, 0.05 µg/mL (≈ 0.136 µM); with Escherichia coli [9], 0.0125 µg/mL (≈ 0.034 µM); against Enterococcus faecalis it was 3.13 µg/mL (≈ 8.52 µM); with Moraxella bovis it was 3.13 µg/mL (≈ 8.52 µM). Besides, the MIC in the experiment on Pseudomonas aeruginosa [5] turned out to be 0.39 µg/mL (≈ 1.06 µM); against Enterobacter cloacae it was 0.025 µg/mL (≈ 0.0681 µM); against Serratia marcescens [6], 0.1 µg/mL (≈ 0.272 µM); in [7] it was 0.2 µg/mL (≈ 0.544 µM); with Streptococcus pyogenes, 3.13 µg/mL (≈ 8.52 µM); against Staphylococcus aureus [8] it was 0.39 µg/mL (≈ 1.06 µM). This compound also displayed an MIC in the experiment on Staphylococcus aureus [11] of 0.2 µg/mL (≈ 0.544 µM). Besides, the median effective dose (ED50) in the experiment filed under Mus musculus [3] is 3.87 mg/kg; in the experiment listed under Mus musculus [4], 25 mg/kg.
